Activity calls are given as the source filed them. The calls are words filed in the database; no cut-off is given here.
Experiments:
[1] = target: Sarcoplasmic/endoplasmic reticulum calcium ATPase 1 (Oryctolagus cuniculus, UniProt P04191); experiment: Inhibition of SERCA1 in NewZealand rabbit skeletal muscle SR vesicles using ATP as substrate incubated for 2 mins followed by Ca2+ addition by NADH coupled enzyme assay
Outline: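 SR vesicles (1 mg prot./ml) incubated with compound (10–70 μM) for 2 min at 37 °C, pH 7.2. Ca2+-ATPase rate measured by NADH-coupled enzyme assay as absorbance at 340 nm, 37 °C. Compared with untreated control; mean ± SD from at least three independent experiments.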

[2] = target: Sarcoplasmic/endoplasmic reticulum calcium ATPase 1 (Oryctolagus cuniculus) (UniProt P04191); experiment: Binding affinity to cytosolic region of SERCA1 ATP binding site in NewZealand rabbit SR vesicles assessed as conformational changes by measuring decrease in fluorescence intensity at IC50 incubated for 1 hr by FITC probe labeling based analysis
Sequence of Sarcoplasmic/endoplasmic reticulum calcium ATPase 1 (Oryctolagus cuniculus) (P04191 whole entry): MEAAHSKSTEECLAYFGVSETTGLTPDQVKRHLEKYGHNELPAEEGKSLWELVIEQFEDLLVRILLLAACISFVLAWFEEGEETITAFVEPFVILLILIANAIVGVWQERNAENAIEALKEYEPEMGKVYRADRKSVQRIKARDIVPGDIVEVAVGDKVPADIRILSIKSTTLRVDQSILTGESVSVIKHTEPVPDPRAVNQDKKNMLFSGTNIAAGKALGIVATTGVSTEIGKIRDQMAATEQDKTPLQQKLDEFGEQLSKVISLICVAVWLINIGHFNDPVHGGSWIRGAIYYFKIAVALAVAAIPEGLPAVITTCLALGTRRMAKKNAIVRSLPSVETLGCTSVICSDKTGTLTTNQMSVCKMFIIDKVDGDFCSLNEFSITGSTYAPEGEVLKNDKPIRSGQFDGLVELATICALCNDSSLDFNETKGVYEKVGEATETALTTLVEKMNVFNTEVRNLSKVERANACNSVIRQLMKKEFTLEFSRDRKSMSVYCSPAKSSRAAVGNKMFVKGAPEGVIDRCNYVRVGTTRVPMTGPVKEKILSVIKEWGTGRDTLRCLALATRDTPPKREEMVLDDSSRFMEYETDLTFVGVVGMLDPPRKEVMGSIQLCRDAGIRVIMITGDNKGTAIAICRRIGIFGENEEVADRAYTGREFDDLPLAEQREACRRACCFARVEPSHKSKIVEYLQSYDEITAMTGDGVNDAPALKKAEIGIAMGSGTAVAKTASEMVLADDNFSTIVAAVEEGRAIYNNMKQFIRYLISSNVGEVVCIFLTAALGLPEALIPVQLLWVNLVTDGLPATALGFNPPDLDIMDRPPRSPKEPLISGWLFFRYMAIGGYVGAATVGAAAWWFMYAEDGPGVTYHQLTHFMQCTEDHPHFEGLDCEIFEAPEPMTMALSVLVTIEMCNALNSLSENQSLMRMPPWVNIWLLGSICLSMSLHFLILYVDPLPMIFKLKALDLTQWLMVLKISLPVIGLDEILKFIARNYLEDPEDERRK
Outline: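 FITC labelling of SR vesicles (protein 12.5 mg/mL) after 1 h preincubation with compound, used as a probe of the cytosolic region of SERCA1. Figure legend states 30 min incubation at 20 mg/mL SR protein. Read-out is the decrease in FITC fluorescence versus untreated control. Mean ± SD from at least three independent experiments, each sample measured 2–3 times.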

[3] = target: Sarcoplasmic/endoplasmic reticulum calcium ATPase 1 (Oryctolagus cuniculus) (UniProt P04191); experiment: Binding affinity to transmembrane region of SERCA1A ATP binding site in NewZealand rabbit SR vesicles assessed as conformational changes by measuring intrinsic Trp fluorescence at IC50 incubated for 30 mins by spectrofluorometric analysis
Outline: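 SR vesicles (1 mg protein/mL) incubated 30 min with compound, at 37 °C per methods or room temperature per legend. Trp fluorescence excited at 295 nm, with emission maxima at 336 and 358 nm. Conformational change expressed as the I358/I336 ratio versus untreated control.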

[4] = target: Sarcoplasmic/endoplasmic reticulum calcium ATPase 1 (Rattus norvegicus) (UniProt Q64578); experiment: Inhibition of SERCA1 in glucose-stimulated rat INS-1E cells assessed as decline in insulin release preincubated for 24 hrs followed by glucose addition and measured after 30 mins by RIA
Sequence of Sarcoplasmic/endoplasmic reticulum calcium ATPase 1 (Rattus norvegicus) (Q64578 whole entry): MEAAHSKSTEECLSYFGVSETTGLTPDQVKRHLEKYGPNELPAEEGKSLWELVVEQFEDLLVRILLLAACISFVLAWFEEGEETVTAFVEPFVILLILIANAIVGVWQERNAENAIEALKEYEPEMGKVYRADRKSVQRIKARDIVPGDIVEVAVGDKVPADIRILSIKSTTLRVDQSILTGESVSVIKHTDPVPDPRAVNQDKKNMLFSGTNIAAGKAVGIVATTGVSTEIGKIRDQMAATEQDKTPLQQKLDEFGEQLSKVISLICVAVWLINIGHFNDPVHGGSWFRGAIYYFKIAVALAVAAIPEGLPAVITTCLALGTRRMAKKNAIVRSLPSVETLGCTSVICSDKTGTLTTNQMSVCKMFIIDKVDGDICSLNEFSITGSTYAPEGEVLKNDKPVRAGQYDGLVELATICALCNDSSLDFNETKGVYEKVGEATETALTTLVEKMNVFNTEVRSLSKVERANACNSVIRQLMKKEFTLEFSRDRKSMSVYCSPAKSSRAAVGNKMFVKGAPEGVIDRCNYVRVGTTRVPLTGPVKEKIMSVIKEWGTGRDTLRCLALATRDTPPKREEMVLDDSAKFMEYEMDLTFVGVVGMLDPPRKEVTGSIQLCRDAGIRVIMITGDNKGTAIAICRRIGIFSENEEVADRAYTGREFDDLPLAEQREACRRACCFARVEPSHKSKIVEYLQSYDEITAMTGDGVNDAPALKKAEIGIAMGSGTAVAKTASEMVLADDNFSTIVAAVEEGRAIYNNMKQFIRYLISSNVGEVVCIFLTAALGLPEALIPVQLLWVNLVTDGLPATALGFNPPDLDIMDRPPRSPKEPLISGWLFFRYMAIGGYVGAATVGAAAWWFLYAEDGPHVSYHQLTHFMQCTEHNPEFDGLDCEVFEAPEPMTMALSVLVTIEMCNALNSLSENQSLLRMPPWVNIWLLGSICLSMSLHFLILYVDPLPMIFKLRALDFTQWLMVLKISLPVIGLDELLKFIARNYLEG
Outline: (§1)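 INS-1E cells preincubated 24 h with compound, then washed and incubated 30 min at 37 °C in glucose-free KRBH. A further 30 min at 37 °C followed in KRBH containing 16.7 mM glucose. Insulin in collected supernatants determined by RIA with rat insulin standard.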

[5] = target: Sarcoplasmic/endoplasmic reticulum calcium ATPase 1 (Rattus norvegicus) (UniProt Q64578); experiment: Inhibition of SERCA1 in rat INS-1E cells assessed as induction of apoptosis by measuring decrease in living cells at IC50 for cell viability incubated for 24 hrs by Annexin V-FITC/propidium iodide staining based flow cytometry
Outline: (§2)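 INS-1E cells incubated 24 h with compound, then stained with Annexin V-FITC/propidium iodide. Living, early apoptotic and late apoptotic fractions scored by flow cytometry and compared with untreated cells.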

[6] = target: Sarcoplasmic/endoplasmic reticulum calcium ATPase 1 (Rattus norvegicus) (UniProt Q64578); experiment: Inhibition of SERCA1 in rat INS-1E cells assessed as induction of apoptosis by measuring increase in early apoptotic cells at IC50 for cell viability incubated for 24 hrs by Annexin V-FITC/propidium iodide staining based flow cytometry; outline: as §2
[7] = target: Sarcoplasmic/endoplasmic reticulum calcium ATPase 1 (Rattus norvegicus) (UniProt Q64578); experiment: Inhibition of SERCA1 in rat INS-1E cells assessed as induction of apoptosis by measuring increase in late apoptotic cells at IC50 for cell viability incubated for 24 hrs by Annexin V-FITC/propidium iodide staining based flow cytometry; outline: as §2
[8] = target: Sarcoplasmic/endoplasmic reticulum calcium ATPase 1 (Rattus norvegicus) (UniProt Q64578); experiment: Inhibition of SERCA1 in rat INS-1E cells assessed as insulin release preincubated for 24 hrs followed by incubation in glucose-free buffer and measured after 30 mins by RIA; type: cell-based; outline: as §1
INS-1E = experiment: Induction of SERCA2b expression in rat INS-1E cells at IC50 for cell viability incubated for 24 hrs by Western blot analysis; type: functional, cell-based
Outline: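 INS-1E cells grown in RPMI 1640 (11 mM glucose) were exposed to compound for 24 h, then lysed in ice-cold lysis buffer, homogenized through a needle and centrifuged. Lysates (15 μg/lane) separated by SDS-PAGE and immunoblotted for SERCA2. Signal normalized to β-actin and given as %, average of 3–6 experiments.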

Sequence of Sarcoplasmic/endoplasmic reticulum calcium ATPase 1 (P04191 whole entry): as the sequence (P04191 whole entry) above

IC50 ([1]; read-out: IC50) [µM]	Activity [2]	Activity [3]	inhibition [4]	inhibition [8]	IC50 ([1]; sr)	Structure (SMILES)	inhibition [5]	inhibition [6]	inhibition [7]	Activity (INS-1E)
29.4	Active	Active	Active	inactive		CC(C)=CCC/C(C)=C/Cc1cc([C@@H]2CC(=O)c3c(O)cc(O)cc3O2)c(O)cc1O	Active	Active	Active	
18.9	inactive	inactive	Active	inactive		CC1=C[C@@H]2c3c(O)cc(-c4cc5ccc(O)cc5o4)cc3O[C@@]3(c4ccc(O)cc4O)Oc4cc(O)ccc4[C@@H](C1)[C@H]23	Active	Active	inactive	Active
	Active	Active	Active	inactive	Not Active	CC1(C)Oc2cc3oc(-c4cc(O)cc(O)c4)cc3cc2CC1O (stereo not drawn) [(+/-)-MORACIN P]	Active	Active	inactive	
24.6	inactive	inactive	Active	inactive		Cc1cc2c3c(c1)-c1c(O)cc(-c4cc5ccc(O)cc5o4)cc1O[C@@]3(c1ccc(O)cc1O)Oc1cc(O)ccc1-2	Active	Active	inactive	Active
43.6	Active	Active	Active	inactive		CC(C)=CCc1c(-c2ccc(O)cc2O)oc2c3c(cc(O)c2c1=O)OC(C)(C)C=C3 [MORUSIN]	Active	inactive	Active	
35.6	Active	Active	Active	inactive		COc1cc(O)c([C@@H]2CC(=O)c3c(O)cc(O)cc3O2)cc1C/C=C(\C)CCC=C(C)C	Active	Active	Active	
	Active	Active	Active	inactive	Not Active	CC(C)(O)C1Cc2cc3cc(-c4cc(O)cc(O)c4)oc3cc2O1 (stereo not drawn) [MORACIN O]	Active	Active	inactive	

— ChEMBL document CHEMBL4610111, “Phenolic Compounds from Morus nigra Regulate Viability and Apoptosis of Pancreatic β-Cells Possibly via SERCA Activity” (ACS Med Chem Lett, 2020)
